In ChEMBL document CHEMBL1138784, “Rational design, synthesis, and biological evaluation of bis(pyrimido[5,6,1-de]acridines) and bis(pyrazolo[3,4,5-kl]acridine-5-carboxamides) as new anticancer agents” (J Med Chem, 2004):

What was measured:
[1] = Cytotoxicity against human H460M cancer cell line was determined after 144 hr; assay type: functional, cell-based; settings: Cancer cell lines
Method in brief: (§1)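 MTT colorimetric assay. Cells seeded by growth characteristics and preincubated 24 h, then exposed to drug for 1 h or 144 h at 37 °C, 5% CO2. H460M, MKN45 and PC-3 were grown in RPMI 1640 with 10% FCS. HCT116 was grown in D-MEM with 10% FBS and 2 mM glutamine.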

MKN-45 = assay: Cytotoxicity against human MKN45 cancer cell line was determined after 144 hr; assay type: functional, cell-based; settings: MKN-45, 144 h; method in brief: as §1
LoVo [2] = assay: Ratio of IC50 against sensitive LoVo cell line and that of doxorubicin resistance LoVo cell line was determined after 1 hr exposure; assay type: functional, Homo sapiens
LoVo [3] = assay: Cytotoxicity against doxorubicin resistant LoVo cell line was determined against 144 hrs; assay type: functional, cell-based; settings: Homo sapiens
Method in brief: (§2)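 MTT assay on doxorubicin-sensitive LoVo and resistant LoVo/Dx cells, 24 h preincubation, then 1 h or 144 h drug exposure at 37 °C, 5% CO2. IC50 in nM. Resistance index is IC50 on LoVo/Dx divided by IC50 on LoVo.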

Nucleic Acid = assay: Binding site preference is determined as the ratio of Poly (dA-dT)2 to Poly (dG-dC)2; assay type: nucleic-acid assay
Method in brief: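 Ethidium displacement fluorometry at pH 7.0 (10 mM Na2HPO4, 10 mM NaH2PO4, 1 mM EDTA) with 1.26 μM ethidium bromide and 1 μM [poly(dA-dT)]2 or [poly(dG-dC)]2, 20 °C. Ex 546 nm, em 595 nm, drug added serially from a DMSO stock. Preference taken from the [AT]/[GC] ratio of C50 values, counted significant only below 0.7 or above 1.3.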

SNB-19 [4] = assay: Percent growth of CNS SNB-19 cell line was determined at 10e-5 M concentration after 48 hr of exposing; assay type: functional, Homo sapiens
Method in brief: (§3)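 NCI sulforhodamine B screen. Cells seeded by growth rate, 24 h drug-free, then 48 h exposure to 10^-8, 10^-6 or 10^-5 M. Protein-stain optical density expressed as percent growth relative to untreated control (100%); negative values indicate cell kill.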

HCT-116 = assay: Cytotoxicity against human HCT116 cancer cell line was determined after 144 hr; assay type: functional, cell-based; settings: HCT-116, 144 h; method in brief: as §1
DU-145 [5] = assay: Percent growth of prostate DU-145 cell line was determined at 10e-6 M concentration after 48 hr of exposing; assay type: functional, Homo sapiens
DU-145 [6] = assay: Percent growth of prostate DU-145 cell line was determined at 10e-8 M concentration after 48 h of exposing; assay type: functional, Homo sapiens
[7] = Percent growth of melanoma LOX IMV1 cell line was determined at 10e-5 M concentration after 48 hr of exposing; assay type: functional, Homo sapiens; method in brief: as §3
[8] = Percent growth of melanoma LOX IMV1 cell line was determined at 10e-6 M concentration after 48 hr of exposing; assay type: functional, Homo sapiens; method in brief: as §3
[9] = Percent growth of melanoma LOX IMV1 cell line was determined at 10e-8 M concentration after 48 hr of exposing; assay type: functional, Homo sapiens; method in brief: as §3
PC-3 = assay: Cytotoxicity against human PC3 cancer cell line was determined after 144 hr; assay type: functional, cell-based; settings: PC-3, 144 h; method in brief: as §1
[10] = Cytotoxicity against doxorubicin resistant LoVo cell line was determined against 1 hour; assay type: cell-based; settings: Homo sapiens; method in brief: as §2
LoVo [11] = assay: Cytotoxicity against human LoVo cancer cell line was determined after 144 hr; assay type: functional, cell-based; method in brief: as §2
SNB-19 [12] = assay: Percent growth of CNS SNB-19 cell line was determined at 10e-6 M concentration after 48 hr of exposing; assay type: functional, Homo sapiens; method in brief: as §3
SNB-19 [13] = assay: Percent growth of CNS SNB-19 cell line was determined at 10e-8 M concentration after 48 hr of exposing; assay type: functional, Homo sapiens; method in brief: as §3
786-0 [14] = assay: Percent growth of renal 786-O cell line was determined at 10e-5 M concentration after 48 hr of exposing; assay type: functional, Homo sapiens; method in brief: as §3
786-0 [15] = assay: Percent growth of renal 786-O cell line was determined at 10e-6 M concentration after 48 h of exposing; assay type: functional, Homo sapiens; method in brief: as §3
786-0 [16] = assay: Percent growth of renal 786-O cell line was determined at 10e-8 M concentration after 48 h of exposing; assay type: functional, Homo sapiens; method in brief: as §3
MCF7 [17] = assay: Percent growth of breast MCF-7 cell line was determined at 10e-6 M concentration after 48 h of exposing; assay type: functional, Homo sapiens
MCF7 [18] = assay: Percent growth of breast MCF-7 cell line was determined at 10e-8 M concentration after 48 hr of exposing; assay type: functional, Homo sapiens
SW-620 [19] = assay: Percent growth of colon SW-620 cell line was determined at 10e-5 M concentration after 48 hr of exposing; assay type: functional, Homo sapiens; method in brief: as §3
SW-620 [20] = assay: Percent growth of colon SW-620 cell line was determined at 10e-6 M concentration after 48 hr of exposing; assay type: functional, Homo sapiens; method in brief: as §3
SW-620 [21] = assay: Percent growth of colon SW-620 cell line was determined at 10e-8 M concentration after 48 hr of exposing; assay type: functional, Homo sapiens; method in brief: as §3
NCI-H460 [22] = assay: Percent growth of lung NCI-H460 cell line was determined at 10e-5 M concentration after 48 hr of exposing; assay type: functional, Homo sapiens; method in brief: as §3
NCI-H460 [23] = assay: Percent growth of lung NCI-H460 cell line was determined at 10e-6 M concentration after 48 hr of exposing; assay type: functional, Homo sapiens; method in brief: as §3
NCI-H460 [24] = assay: Percent growth of lung NCI-H460 cell line was determined at 10e-8 M concentration after 48 hr of exposing; assay type: functional, Homo sapiens; method in brief: as §3
MOLT-4 [25] = assay: Percent growth of leukemia MOLT-4 cell line was determined at 10e-5 M concentration after 48 hr of exposing; assay type: functional, Homo sapiens; method in brief: as §3
MOLT-4 [26] = assay: Percent growth of leukemia MOLT-4 cell line was determined at 10e-6 M concentration after 48 h of exposing; assay type: functional, Homo sapiens; method in brief: as §3
MOLT-4 [27] = assay: Percent growth of leukemia MOLT-4 cell line was determined at 10e-8 M concentration after 48 hr of exposing; assay type: functional, Homo sapiens; method in brief: as §3
OVCAR-4 [28] = assay: Percent growth of ovarian OVCAR-4 cell line was determined at 10e-5 M concentration after 48 hr of exposing; assay type: functional, Homo sapiens; method in brief: as §3
OVCAR-4 [29] = assay: Percent growth of ovarian OVCAR-4 cell line was determined at 10e-6 M concentration after 48 hr of exposing; assay type: functional, Homo sapiens; method in brief: as §3
OVCAR-4 [30] = assay: Percent growth of ovarian OVCAR-4 cell line was determined at 10e-8 M concentration after 48 hr of exposing; assay type: functional, Homo sapiens; method in brief: as §3
DU-145 [31] = assay: Percent growth of prostate DU-145 cell line was determined at 10e-5 M concentration after 48 hr of exposing; assay type: functional, Homo sapiens
[32] = Cytotoxicity against human LoVo cancer cell line was determined after 1 hr; assay type: cell-based; method in brief: as §2
[33] = Cytotoxicity against human H460M cancer cell line was determined after 1 hr; assay type: cell-based; settings: Cancer cell lines; method in brief: as §1
[34] = Cytotoxicity against human MKN45 cancer cell line was determined after 1 hr; assay type: cell-based; settings: Cancer cell lines; method in brief: as §1
[35] = Cytotoxicity against human HCT116 cancer cell line was determined after 1 hr; assay type: cell-based; settings: HCT-116, 1 h; method in brief: as §1
HT-29 = assay: Cytotoxicity is determined as the concentration required to inhibit the growth of human colon adenocarcinoma (HT-29) cell line; assay type: functional, cell-based
MCF7 [36] = assay: Percent growth of breast MCF-7 cell line was determined at 10e-5 M concentration after 48 hr of exposing; assay type: functional, Homo sapiens
[37] = Cytotoxicity against human PC3 cancer cell line was determined after 1 hr; assay type: cell-based; settings: Cancer cell lines; method in brief: as §1

Compound `COc1ccc2c(c1)-c1nn(CCN(C)C)c3ccc(C(=O)NCCCN(C)CCCNC(=O)c4ccc5c6c(c7cc(OC)ccc7nc46)NN5CCN(C)C)c(c13)N2` has an IC50 [1] of 4.3 nM, an IC50 (MKN-45) of 13 nM and a Resistance index (LoVo [2]) of 58. The IC50 (LoVo [3]) was 290 nM, the Binding site preference (Nucleic Acid) was 5.5 and the Growth (SNB-19 [4]) was -37%. The IC50 (HCT-116) was 43 nM, the Growth (DU-145 [5]) was -8% and the Growth (DU-145 [6]) was 70%. The Growth [7] was -80%, the Growth [8] was 3% and the Growth [9] was 46%. The IC50 (PC-3) was 39 nM, the IC50 [10] was 3100 nM and the IC50 (LoVo [11]) was 5.1 nM. For the same compound, the Growth (SNB-19 [12]) was 0%, the Growth (SNB-19 [13]) was 47% and the Growth (786-0 [14]) was -33%. It also gave a Growth (786-0 [15]) of 11%, a Growth (786-0 [16]) of 53% and a Growth (MCF7 [17]) of 7%. For the same compound, the Growth (MCF7 [18]) was 66%, the Growth (SW-620 [19]) was -39% and the Growth (SW-620 [20]) was 3%. For the same compound, the Growth (SW-620 [21]) was 44%, the Growth (NCI-H460 [22]) was -58% and the Growth (NCI-H460 [23]) was 3%. For the same compound, the Growth (NCI-H460 [24]) was 23%, the Growth (MOLT-4 [25]) was -28% and the Growth (MOLT-4 [26]) was -28%. It also gave a Growth (MOLT-4 [27]) of 19%, a Growth (OVCAR-4 [28]) of -54% and a Growth (OVCAR-4 [29]) of -5%. The Growth (OVCAR-4 [30]) was 71%, the Growth (DU-145 [31]) was -21% and the IC50 [32] was 53 nM. It also gave an IC50 [33] of 26 nM, an IC50 [34] of 51 nM and an IC50 [35] of 120 nM. For the same compound, the IC50 (HT-29) was 3 nM, the Growth (MCF7 [36]) was -18% and the IC50 [37] was over 100 nM.
Compound `COc1ccc2c(c1)c(=O)c1c(NCCCN(C)CCCNc3ccc4c(=O)n(CCN(C)C)c(=O)n5c6ccc(OC)cc6c(=O)c3c45)ccc3c(=O)n(CCN(C)C)c(=O)n2c31` has an IC50 [1] of under 0.001 nM, an IC50 (MKN-45) of 0.0028 nM and a Resistance index (LoVo [2]) of 4.2. It also gave an IC50 (LoVo [3]) of 7.6 nM, a Binding site preference (Nucleic Acid) of 2.1 and a Growth (SNB-19 [4]) of -48%. For the same compound, the IC50 (HCT-116) was 0.66 nM, the Growth (DU-145 [5]) was 3% and the Growth (DU-145 [6]) was 40%. For the same compound, the Growth [7] was -91%, the Growth [8] was -34% and the Growth [9] was 26%. It also gave an IC50 (PC-3) of 1.2 nM, an IC50 [10] of 76 nM and an IC50 (LoVo [11]) of 0.95 nM. For the same compound, the Growth (SNB-19 [12]) was 14%, the Growth (SNB-19 [13]) was 38% and the Growth (786-0 [14]) was -79%. For the same compound, the Growth (786-0 [15]) was 10%, the Growth (786-0 [16]) was 37% and the Growth (MCF7 [17]) was -3%. It also gave a Growth (MCF7 [18]) of 39%, a Growth (SW-620 [19]) of -49% and a Growth (SW-620 [20]) of -2%. For the same compound, the Growth (SW-620 [21]) was 30%, the Growth (NCI-H460 [22]) was -87% and the Growth (NCI-H460 [23]) was -20%. For the same compound, the Growth (NCI-H460 [24]) was 14%, the Growth (MOLT-4 [25]) was -62% and the Growth (MOLT-4 [26]) was -33%. It also gave a Growth (MOLT-4 [27]) of 6%, a Growth (OVCAR-4 [28]) of -72% and a Growth (OVCAR-4 [29]) of -37%. It also gave a Growth (OVCAR-4 [30]) of 0%, a Growth (DU-145 [31]) of -66% and an IC50 [32] of 18 nM. For the same compound, the IC50 [33] was 0.06 nM, the IC50 [34] was 0.05 nM and the IC50 [35] was 0.85 nM. It also gave an IC50 (HT-29) of under 0.1 nM, a Growth (MCF7 [36]) of -63% and an IC50 [37] of 4.7 nM.
